Insulin prom act: activators of insulin promoter-driven GFP, primary screen, imaging, TRM-6 cells (human fetal islet line), eGFP reporter, cell count | plate-scaled: unstimulated 0, stimulated control 100 | activation, % at 2 µM | 130,000 tested, 0.81% active | AID 1296, 2008;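 active = activation at 2 µM above a set limit, confirmed on inspection of the cell images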;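 also: share of cells whose green reporter signal exceeds an intensity cutoff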
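Test system: TRM-6 insulin promoter–eGFP reporter cells / Quantity: 1,000 cells per well / Reagent: tamoxifen inducer, 0.75 µM, in seeding medium / Compound dosing: 2 µM final, single concentration / Schedule: overnight tamoxifen, then two-day compound incubation at 37 °C / Measured by: automated fluorescence imaging of paraformaldehyde-fixed, Hoechst-counterstained cells, green channel / Read-out: percent activation from GFP-positive cell fraction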
Each line names hits and unclear results; the compound was inactive in the other large screens. The full list was thinned out, with hits kept by preference.

COc1ccc(N=Cc2sc(O)c3ccccc23)cc1	none
CCn1c(SCC(=O)O)nc2ccccc21	none
O=C1CCc2nc3sc4c(c3c(=O)n2N1)CCCC4	Insulin prom act 412.5
Cc1ccc(C)n1NC(=O)c1cccc(Cl)c1	none
COc1ccc(C(=O)NNC2=CC(=O)CC(C)(C)C2)cc1OC	none
CN1C(=O)c2ccc(NC(=O)CCS(=O)(=O)c3ccccc3)cc2C1=O	none
Cc1nn(-c2ccc(C(=O)O)cc2)c(C)c1Oc1ccccc1O	none
CC(=O)NC(Cc1c[nH]c2ccccc12)C(=O)OCC(=O)N1CCCCCC1 (centres undefined)	none
O=C(N=C1SCC(=O)N1c1ccccc1)c1ccco1	none
O=[N+]([O-])c1ccc(S(=O)(=O)N2CCN=C2SCc2cccnc2)cc1	none
COC(=O)c1cn(C(=O)c2ccc(C)c(C)c2)c2ccccc12	none
COC(=O)C1=C(C)C(c2cccs2)NC(=O)N1C (centres undefined)	none
COc1ccc(Br)cc1CNC(=O)C1CCN(S(=O)(=O)N2CCCCC2)CC1	Insulin prom act 169.2
COc1cc(CCC(=O)Nc2ccc(Cl)c(C(F)(F)F)c2)cc(OC)c1OC	Insulin prom act 277
COc1ccccc1N1CCN(S(=O)(=O)c2ccc3c4c(cccc24)C(=O)N3C)CC1	none
COC(=O)c1cccc(NC(=O)CCSc2ccc(Cl)cc2)c1C	none
Cc1cccc(NC(=O)/C(C#N)=C/c2ccc(Sc3ccccc3)o2)c1C	none
O=C(Nc1cc(Cl)cc(Cl)c1)c1ccc(Cn2c(=O)[nH]c3ccsc3c2=O)cc1	none
CCn1nnc(-c2ccccc2NC(=O)c2cnccn2)n1	none
O=C(O)CC(c1ccccc1)c1ccccc1	none
Cc1ccc(CNC(=O)C2CCN(S(=O)(=O)c3c(C)noc3C)CC2)cc1	Insulin prom act 76
COc1ccc(S(=O)(=O)N(C)CC(=O)N2CCCCC2)cc1Cl	none
Cc1ccsc1C=C1C(=O)c2ccccc2C1=O	Insulin prom act 312.5
NNC(=O)C1CC1c1ccc(Cl)cc1 (centres undefined)	none
COc1cccc(-n2c(Cc3cc(=O)[nH]c(=O)[nH]3)nnc2SCc2cccc(C(F)(F)F)c2)c1	none
FC(F)(F)c1cccc(N2CCN(CC3CC4C=CC3C4)CC2)c1 (centres undefined)	none
Oc1cc2c(cc1CN1CCN(c3cccc(C(F)(F)F)c3)CC1)CCC2	Insulin prom act 81.6
CCn1c(CC(=O)Nc2ccccc2)nnc1SCC(=O)Nc1ccccc1C(=O)OC	none
Cc1cccc(NC(=O)c2cc3cc([N+](=O)[O-])ccc3s2)n1	none
CC(=O)c1c(C)oc2c1C(=O)c1ccccc1C2=O	none
CCOC(=O)C1(CC2CC2)CCN(Cc2ccc(OC)cc2F)CC1	none
C/C(=N\n1cnnc1)c1ccc(C#N)cc1	none
Nn1c(Cc2ccccc2)n[nH]c1=S	Insulin prom act 486
CCN1C(=O)CC(N2CCN(c3cccc(OC)c3)CC2)C1=O (centres undefined)	none
Cc1ccc(OCC(=O)Nc2ccc(S(=O)(=O)N3CCN(C)CC3)cc2)cc1	Insulin prom act 405.6
O=C(CCCCCN1C(=O)c2ccccc2C1=O)Oc1ccc2c3c(c(=O)oc2c1)CCC3	none
CCOc1ccccc1-n1c(=O)c2ccccc2c2ccccc2c1=O	none
CCN(CC)S(=O)(=O)c1cccc(-c2nnc(SCC(=O)NC3CCCCCCC3)n2N)c1	none
O=C(NNS(=O)(=O)c1ccc2ccccc2c1)c1cccnc1	none
CC/C(=C/c1sc2ccccc2[n+]1CC)SC	none
O=C(c1cccc(C(F)(F)F)c1)C1CCCN(Cc2cccn2-c2ccccn2)C1 (centres undefined)	none
O=C(Nc1ccc(C(=O)O)cc1)Nc1ccc(F)cc1F	none
O=C1C(Cl)=C(NCCc2ccccc2)C(=O)N1CCc1ccccc1	none
O=C(Nc1ccc2c(c1)CCC2)C1CCN(c2ncccn2)CC1	none
CN(C)c1ccc(/C=C(/C#N)C(=O)NCc2ccccc2)o1	Insulin prom act 227
COC(=O)c1cn(C(=O)c2cccc(C)c2)c2ccccc12	Insulin prom act 483
O=C(CCc1nnc(Cc2c[nH]c3ccccc23)o1)NC(C1CC1)C1CC1	none
Cc1ccc(NC(=O)CCSc2ccccn2)cc1	none
CN(C)c1nc(Nc2ccccc2)nc(Oc2ccc(=O)[nH]n2)n1	none
Cc1ccc2c(c1)C(O)(CC(=O)/C=C/C=C/c1ccccc1)C(=O)N2 (centres undefined)	none
Cc1ccc(OCC(=O)NNC(=O)c2cccnc2)cc1C	none
Cc1ccc(C(=O)CCC(=O)Nc2cccc(C(F)(F)F)c2)cc1	none
Cc1cc(Cl)cc(Cl)c1OCCOc1cccc2cccnc12	Insulin prom act 83.9
O=C1c2cccc3c(O)ccc(c23)C(=O)N1Cc1ccccc1	Insulin prom act 233

Compound activity from PubChem.
